Measurements published in ChEMBL document CHEMBL1158548, “Tetrahydrochromenoimidazoles as potassium-competitive acid blockers (P-CABs): structure-activity relationship of their antisecretory properties and their affinity toward the hERG channel” (J Med Chem, 2010).

Assays:
[1] = Inhibition of H+/K+ ATPase in hog gastric mucosa by malachite green based competitive binding assay; type: tissue-based, Sus scrofa
Outline: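 Hog gastric mucosa H+/K+-ATPase, isolated enzyme; competitive binding assay run at pH 7.4; pIC50 reported as geometric mean of 4-5 measurements.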

Rattus norvegicus = assay: Inhibition of pentagastrin-stimulated acid secretion in intraduodenally dosed perfused Sprague-Dawley rat Ghosh Schild model; type: functional; conditions: intraduodenal
Gastric gland = assay: Inhibition of acid secretion in New Zealand White rabbit intact gastric glands assessed as [14C]dimethylaminopyridine accumulation by radioactivity; type: functional, tissue-based; conditions: Oryctolagus cuniculus
Outline: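 Gastric glands isolated intact from New Zealand rabbits; cellular activity read as reduced accumulation of the weak base 14C-dimethylaminopyridine; pIC50 given as geometric mean of 4-5 determinations.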

hERG (KCNH2) = hERG (KCNH2) (Homo sapiens, UniProt Q12809); assay: Inhibition of human ERG expressed in CHO-K1 cells at 10 uM by whole-cell patch clamp technique; type: cell-based; conditions: CHO-K1 cells that express human ERG
Outline: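 CHO-K1 cells stably transfected with hERG; whole-cell patch clamp recording of tail currents with test compound at 10 μM, three cells per compound; relative block of tail current amplitude given as arithmetic mean.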

[2] = Partition coefficient, log D by HPLC; type: physicochemical; conditions: octanol/water
Outline: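 logD by reversed-phase HPLC at 37 °C, calibrated with seven reference substances of known logD.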

[3] = Dissociation constant, pKa at pH 2.0 to 11.0 by potentiometric cosolvent titration; type: physicochemical

Chain of hERG (KCNH2) (Q12809 whole entry): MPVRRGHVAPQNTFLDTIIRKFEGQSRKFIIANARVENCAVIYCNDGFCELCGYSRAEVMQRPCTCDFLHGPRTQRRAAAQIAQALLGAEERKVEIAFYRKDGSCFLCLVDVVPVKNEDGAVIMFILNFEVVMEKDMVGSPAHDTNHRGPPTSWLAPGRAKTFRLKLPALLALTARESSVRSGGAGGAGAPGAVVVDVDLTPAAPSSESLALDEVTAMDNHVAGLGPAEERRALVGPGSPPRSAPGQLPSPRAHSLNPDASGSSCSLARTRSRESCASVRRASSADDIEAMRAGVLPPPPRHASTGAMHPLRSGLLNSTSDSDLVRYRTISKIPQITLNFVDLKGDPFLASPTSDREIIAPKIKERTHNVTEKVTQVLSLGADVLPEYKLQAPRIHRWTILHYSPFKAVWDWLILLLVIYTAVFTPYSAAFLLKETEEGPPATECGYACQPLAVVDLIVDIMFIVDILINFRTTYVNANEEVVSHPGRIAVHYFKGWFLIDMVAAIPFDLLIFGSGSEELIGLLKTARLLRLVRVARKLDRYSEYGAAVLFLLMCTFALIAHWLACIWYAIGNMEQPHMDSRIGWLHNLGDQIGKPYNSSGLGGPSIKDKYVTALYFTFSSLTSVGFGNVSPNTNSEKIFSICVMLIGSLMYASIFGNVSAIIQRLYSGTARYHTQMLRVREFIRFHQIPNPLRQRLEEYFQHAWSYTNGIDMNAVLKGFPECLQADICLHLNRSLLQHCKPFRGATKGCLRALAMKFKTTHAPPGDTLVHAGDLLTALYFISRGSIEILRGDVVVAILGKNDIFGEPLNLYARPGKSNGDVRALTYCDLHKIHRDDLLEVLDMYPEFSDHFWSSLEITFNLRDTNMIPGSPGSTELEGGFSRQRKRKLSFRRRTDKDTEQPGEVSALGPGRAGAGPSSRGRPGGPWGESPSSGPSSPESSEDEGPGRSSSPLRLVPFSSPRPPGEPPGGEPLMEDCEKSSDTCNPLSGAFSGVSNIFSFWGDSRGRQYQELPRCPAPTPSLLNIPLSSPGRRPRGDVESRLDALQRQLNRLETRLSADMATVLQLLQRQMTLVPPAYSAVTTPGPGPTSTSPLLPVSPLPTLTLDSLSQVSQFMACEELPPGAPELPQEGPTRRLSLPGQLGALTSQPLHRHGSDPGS

Row | SMILES | pIC50 [1] | ED50 (Rattus norvegicus) [µmol/kg] | IC50 (Gastric gland) [nM] | inhibition at 10 µM (hERG (KCNH2)) [%] | logD [2] | pKa [3] | pKa ([3]; read-out: pKa)
1 | Cc1ccccc1[C@@H]1CCc2c(C(=O)NCC3CCCO3)cc3c(nc(C)n3C)c2O1 (stereo not given in full) | 4.3 | 1 | 3160 | 75 | 3 | – | –
2 | CNC(=O)c1cc2c(nc(C)n2C)c2c1CC[C@@H](c1ccccc1)O2 | 4.8 | 0.5 | 6310 | 26 | 2.4 | – | –
3 | CON(C)C(=O)c1cc2c(nc(C)n2C)c2c1CC[C@@H](c1ccccc1C)O2 | 5.4 | 0.15 | 1260 | 13 | 2.9 | 5.49 | –
4 | Cc1nc2c3c(c(C(=O)N4CCC4)cc2n1C)CC[C@@H](c1ccccc1)O3 | 4.9 | 0.3 | 2510 | 18 | 2.6 | – | –
5 | CCCNC(=O)c1cc2c(nc(C)n2C)c2c1CC[C@@H](c1ccccc1C)O2 | 4.7 | < 0.3 | 631 | 66 | 3.2 | 5.63 | –
6 | CSCCNC(=O)c1cc2c(nc(C)n2C)c2c1CC[C@@H](c1ccccc1C)O2 | 4.8 | 1 | 1260 | 73 | 3.2 | – | –
7 | Cc1nc2c3c(c(C(=O)N(C)C)cc2n1C)CC[C@@H](c1cccs1)O3 | 5 | 2 | 50100 | 9 | 2.4 | – | –
8 | COCCNC(=O)c1cc2c(nc(C)n2C)c2c1CC[C@@H](c1ccccc1C)O2 | 4.9 | 0.8 | 3160 | 55 | 2.8 | – | –
9 | CCOC1CN(C(=O)c2cc3c(nc(C)n3C)c3c2CC[C@@H](c2ccccc2C)O3)C1 | 4.5 | 0.4 | 794 | 70 | 3 | – | –
10 | Cc1nc2c3c(c(C(=O)N(C)C)cc2n1C)CC[C@@H](c1ccccc1)O3 | 5.3 | 0.26 | 3160 | 28 | 2.5 | – | –
11 | Cc1ccccc1[C@@H]1CCc2c(C(=O)N3CCCC3)cc3c(nc(C)n3C)c2O1 | 5.4 | 0.7 | 794 | 43 | 3.1 | 5.7 | –
12 | Cc1ccccc1[C@@H]1CCc2c(C(=O)N(C)C)cc3c(nc(CO)n3C)c2O1 | – | 1 | 1170 | 12 | 2.5 | – | –
13 | C#CCNC(=O)c1cc2c(nc(C)n2C)c2c1CC[C@@H](c1ccccc1C)O2 | 4.7 | 0.3 | 2000 | 83 | 3.1 | 5.58 | –
14 | Cc1ccccc1[C@@H]1CCc2c(C(=O)N3CC(F)(F)C3)cc3c(nc(C)n3C)c2O1 | 4.7 | 0.3 | 3980 | 28 | 3.3 | 5.36 | –
15 | CNC(=O)c1cc2c(nc(C)n2C)c2c1CC[C@@H](c1ccc(Cl)cc1)O2 | < 5 | 0.3 | 2000 | 68 | 2.9 | – | –
16 | Cc1ccccc1[C@@H]1CCc2c(C(=O)NCC3CC3)cc3c(nc(C)n3C)c2O1 | 4.7 | < 0.3 | 501 | 90 | 3.3 | 5.76 | –
17 | Cc1nnc(-c2cc3c(nc(C)n3C)c3c2CC[C@@H](c2ccccc2C)O3)o1 | 4.6 | 0.6 | 5010 | 27 | 3.3 | 5.17 | –
18 | Cc1ccccc1[C@@H]1CCc2c(C(=O)NC(C)C)cc3c(nc(C)n3C)c2O1 | 4.7 | 0.45 | 631 | 30 | 3.1 | – | –
19 | Cc1ccccc1[C@@H]1CCc2c(C(=O)NCC[S+](C)[O-])cc3c(nc(C)n3C)c2O1 (stereo not given in full) | 4.6 | 1.4 | – | 6 | – | – | –
20 | Cc1ccccc1[C@@H]1CCc2c(C(=O)N(C)C)cn3c(C)c(C)nc3c2O1 | – | – | – | – | – | – | 7.15
21 | Cc1ccccc1[C@@H]1CCc2c(C(=O)N3CC(O)C3)cc3c(nc(C)n3C)c2O1 | 5 | 1.2 | 39800 | 11 | 2.4 | – | –
22 | Cc1ccccc1[C@@H]1CCc2c(C(=O)NCC3CCCCO3)cc3c(nc(C)n3C)c2O1 (stereo not given in full) | < 5 | 1.2 | 6310 | 54 | 3.3 | – | –
